The values below come from ChEMBL document CHEMBL1136924 (J Med Chem, 2009).

In data set [1] the test system is Rattus norvegicus. Briefly: Agonist activity at 5HT3 receptor in urethane-anesthetized Sprague-Dawley rat assessed as induction of bradycardia at 50 ug/kg, iv measured after 5 to 30 mins post-treatment by von Bezold-Jarisch reflex test relative to 40 ug/kg, iv 1-phenylbiguanide. It is filed as functional.
Data set [2] deals with T1, 5-hydroxytryptamine receptor 3A (Rattus norvegicus, UniProt P35563).
T1 sequence (P35563 whole entry): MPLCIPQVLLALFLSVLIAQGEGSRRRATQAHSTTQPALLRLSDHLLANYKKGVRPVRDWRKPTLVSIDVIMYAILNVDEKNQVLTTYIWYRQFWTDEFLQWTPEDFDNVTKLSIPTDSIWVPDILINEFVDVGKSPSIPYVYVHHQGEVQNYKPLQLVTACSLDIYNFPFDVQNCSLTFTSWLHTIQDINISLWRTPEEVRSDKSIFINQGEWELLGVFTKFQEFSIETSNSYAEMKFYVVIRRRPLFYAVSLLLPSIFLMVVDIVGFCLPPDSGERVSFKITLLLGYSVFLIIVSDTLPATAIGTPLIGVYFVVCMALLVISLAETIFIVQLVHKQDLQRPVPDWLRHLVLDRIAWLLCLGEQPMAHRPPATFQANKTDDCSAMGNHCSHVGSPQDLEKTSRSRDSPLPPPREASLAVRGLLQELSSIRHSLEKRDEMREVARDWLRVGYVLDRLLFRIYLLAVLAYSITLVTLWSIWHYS
Briefly: Displacement of [3H]LY278584 from 5HT3 receptor in rat cortical homogenate. A general note: In a radioligand displacement assay an active substance lowers the binding of a labelled ligand.

Data set [3] concerns the target T2, 5-hydroxytryptamine receptor 1A (Rattus norvegicus, UniProt P19327).
T2 sequence (P19327 whole entry): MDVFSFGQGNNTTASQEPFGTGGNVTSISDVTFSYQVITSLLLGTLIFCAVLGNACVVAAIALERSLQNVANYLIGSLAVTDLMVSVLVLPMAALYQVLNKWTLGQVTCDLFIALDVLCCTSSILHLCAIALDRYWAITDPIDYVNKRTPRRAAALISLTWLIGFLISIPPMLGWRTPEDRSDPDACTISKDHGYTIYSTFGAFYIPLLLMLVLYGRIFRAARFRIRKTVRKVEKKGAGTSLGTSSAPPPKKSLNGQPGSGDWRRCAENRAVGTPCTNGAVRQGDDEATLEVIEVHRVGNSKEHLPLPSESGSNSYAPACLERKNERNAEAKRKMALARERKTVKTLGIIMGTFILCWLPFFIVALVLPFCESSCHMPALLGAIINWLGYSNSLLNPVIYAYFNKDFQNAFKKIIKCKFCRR
Nature of the data set: Displacement of [3H]8-OHDPAT from 5HT1A receptor in rat hippocampus. It is filed as tissue-based.

For data set [4], the target named is T3, 5-hydroxytryptamine receptor 3A (Cavia porcellus) (UniProt O70212).
T3 sequence (whole entry): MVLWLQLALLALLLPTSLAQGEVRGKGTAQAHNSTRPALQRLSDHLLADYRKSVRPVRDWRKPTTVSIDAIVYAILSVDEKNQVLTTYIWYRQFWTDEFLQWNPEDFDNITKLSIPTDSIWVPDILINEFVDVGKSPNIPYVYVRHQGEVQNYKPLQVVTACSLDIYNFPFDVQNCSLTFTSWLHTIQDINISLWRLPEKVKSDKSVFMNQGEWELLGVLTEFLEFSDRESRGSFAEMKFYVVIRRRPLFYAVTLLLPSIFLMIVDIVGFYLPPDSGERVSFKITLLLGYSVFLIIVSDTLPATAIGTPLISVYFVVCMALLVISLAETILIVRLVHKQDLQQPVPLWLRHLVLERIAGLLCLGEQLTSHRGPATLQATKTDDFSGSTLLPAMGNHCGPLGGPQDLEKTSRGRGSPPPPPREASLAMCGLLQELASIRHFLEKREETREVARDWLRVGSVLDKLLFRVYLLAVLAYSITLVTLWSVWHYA
Briefly: Agonist activity at 5HT3 receptor in spontaneously beating guinea pig right atrium assessed as positive chronotropic potency at 100 uM. It is filed as functional, tissue-based. Conditions: Cardiac atrium. In a few lines:
(§1)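 Guinea pig left and right atria were hung in a 15 mL bath of PSS (pH 7.4, 95% O2-5% CO2, 35 °C) with ketanserin 1 µM. The right atrium beat spontaneously; the left was paced at 1 Hz. Cumulative doses (0.1-100 µM; DMSO ≤0.3%) were added after 45-60 min stabilization. Rate or isometric force was recorded. EC50 came from Probit analysis, n≥4. Intrinsic activity was taken relative to 5-HT.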

Data set [5] deals with T3, 5-hydroxytryptamine receptor 3A (Cavia porcellus). Nature of the data set: Agonist activity at 5HT3 receptor in guinea pig thoracic aorta assessed as positive contractility potency at 100 uM. It is filed as functional, tissue-based. In a few lines: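 Guinea pig aortic helicoidal strips in PSS at 35 °C, aerated, under 1 g resting force, washed every 20 min for 1 h. Compounds added cumulatively 0.1-100 µM (DMSO vehicle); isometric contraction recorded.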

Data set [6] has as its target T4, 5-hydroxytryptamine receptor 3A (Cavia porcellus, UniProt O70212).
T4 sequence (O70212 whole entry): T3 sequence (whole entry)
Briefly: Antagonist activity at 5HT3 receptor in spontaneously beating guinea pig right atrium assessed as inhibition of serotonin-induced maximum response by noncompetitive binding assay. It is filed as tissue-based, Cardiac atrium. In a few lines:
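Spontaneously beating guinea pig right atrium; 5-HT concentration-response curves (0.001-1.0 µM) before and after 30 min antagonist exposure at three concentrations. IC50 is inhibition of 50% of maximal 5-HT response, Probit analysis, n = 4-6.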

Data set [7] concerns Rattus norvegicus. Nature of the data set: Antagonist activity at 5HT3 receptor in urethane-anesthetized Sprague-Dawley rat assessed as reduction in 1-phenylbiguanide-induced bradycardia at 100 ug/kg, iv administered 5 mins before 1-phenylbiguanide challenge measured after 5 to 30 mins post-treatment by von Bezold-Jarisch reflex test. It is filed as functional, organism-based.

Data set [8] in a line: Plasma concentration in CD1 albino mouse at 5 mg/kg, ip after 15 mins. It is filed as ADME, organism-based. Also on record: dose 5 mg/kg, route intraperitoneal. An outline of the steps:
(§2)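 Male CD1 mice (25-30 g) given ip 5 or 20 mg/kg, killed at set times; trunk blood plasma and brain collected. Solid-phase C18 extraction with internal standard, HPLC-UV at 240 nm. Quantification limits about 0.25 nmol/mL plasma, 0.5 nmol/g brain. Three mice per point. Half-life 0.693/β; clearance dose·F/AUC.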

A short description of data set [9]: Plasma concentration in CD1 albino mouse at 20 mg/kg, ip after 15 mins. It is filed as ADME, organism-based. Also on record: dose 20 mg/kg, route intraperitoneal. An outline of the steps: as §2
A short description of data set [10]: Elimination half life in CD1 albino mouse plasma at 20 mg/kg, ip. It is filed as ADME, organism-based. Set-up: dose 20 mg/kg, route intraperitoneal. Conditions: read-out: beta t1/2. In a few lines:
as §2

A short description of data set [11]: Clearance in CD1 albino mouse plasma at 20 mg/kg, ip. It is filed as ADME, organism-based. Set-up: dose 20 mg/kg, route intraperitoneal. In a few lines:
as §2

Data set [12] is described as follows: Apparent volume of distribution with respect to the bioavailability in CD1 albino mouse plasma at 20 mg/kg, ip. It is filed as ADME, organism-based. Conditions: read-out: Vc/F. An outline of the steps:
as §2

The subject of data set [13] is Rattus norvegicus. Nature of the data set: Activity at 5HT3 receptor in urethane-anesthetized Sprague-Dawley rat assessed as effect on heart rate at 100 ug/kg, iv measured after 5 to 30 mins post-treatment by von Bezold-Jarisch reflex test relative to 40 ug/kg, iv 1-phenylbiguanide. It is filed as functional, organism-based.
Data set [14] has as its target T3, 5-hydroxytryptamine receptor 3A (Cavia porcellus). Nature of the data set: Agonist activity at 5HT3 receptor in spontaneously beating guinea pig right atrium assessed as positive chronotropic potency. It is filed as functional, tissue-based. Conditions: Cardiac atrium. In a few lines:
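Isolated guinea pig atria in PSS (Tyrode) with ketanserin 1 µM, 95% O2-5% CO2, pH 7.4, 35 °C. Right atrium beating spontaneously (rate); left atrium paced 1 Hz, 0.6-0.8 ms pulses near 50% threshold (force). Isometric recording after 45-60 min stabilization.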

For data set [15] the target is unchanged. Briefly: Intrinsic activity at 5HT3 receptor in spontaneously beating guinea pig right atrium assessed as positive chronotropic potency relative to serotonin. Conditions: Cardiac atrium. An outline of the steps:
as §1

The source made the active and inactive calls.

`N/C(CN1CCN(c2nc3cc(F)ccc3n3cccc23)CC1)=N\O`: in [1], the Activity was 60%. Moreover, the values for the Ki in [2] and in data set [3] were 0.8 nM and more than 10000 nM, respectively. The pD2 result in [4] and in [5] was “inactive” each time. Further, the IC50 (commonly the concentration that gives 50% inhibition) in [6] was 5750 nM.
For `N[C@@H](CN1CCN(c2nc3cc(F)ccc3n3cccc23)CC1)C(=O)O`, in [7], the outcome was Active. The concentration at 0.25 h in [8] turned out to be 2 µM; in data set [9], 12 µM. The half-life in data set [10] turned out to be 53 min. Moreover, in data set [11], the CL/F (commonly clearance divided by bioavailability, as obtained after extravascular dosing) is 90 mL/min/kg. In addition, in [12], the Vd/F worked out at 6 L/kg. The outcome in [13] was inactive. Moreover, the figures for the Ki in [2] and in [3] were 2.8 nM and 446 nM, respectively. Besides, the pD2 in data set [14] was 5.98. For the same compound, the Intrinsic activity in data set [15] was 0.81. Further, the pD2 entry in data set [5] was “inactive”.
